# Tests used:
# A549 = experiment: Cytotoxicity against human A549 cells after 48 hrs by SRB assay; assay type: functional; settings: A549, 48 h
# How it was run: (§1)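 NCI-60 five-dose screen at 10−8 to 10−4 M. Cells were plated at 5,000–40,000/well in RPMI 1640 with 5% FBS and 2 mM L-glutamine, then preincubated 24 h, and time-zero plates were TCA-fixed. Compound was added from DMSO stocks and exposed 48 h at 37 °C. Cells were TCA-fixed, SRB-stained, and read at 515 nm. LC50 is the concentration halving the cell population through cell death.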
# KM12 = experiment: Cytotoxicity against human KM12 cells after 48 hrs by SRB assay; assay type: functional; settings: KM12, 48 h; how it was run: as §1
# MDA-MB-231 = experiment: Cytotoxicity against human MDA-MB-231 cells after 48 hrs by SRB assay; assay type: functional; settings: MDA-MB-231, 48 h; how it was run: as §1
# MDA-MB-468 = experiment: Cytotoxicity against human MDA-MB-468 cells after 48 hrs by SRB assay; assay type: functional; settings: MDA-MB-468, 48 h; how it was run: as §1
# ACHN = experiment: Cytotoxicity against human ACHN cells after 48 hrs by SRB assay; assay type: functional; how it was run: as §1
# LOX IMVI = experiment: Cytotoxicity against human LOXIMVI cells after 48 hrs by SRB assay; assay type: functional; how it was run: as §1
# SF-295 = experiment: Cytotoxicity against human SF295 cells after 48 hrs by SRB assay; assay type: functional; settings: SF-295, 48 h; how it was run: as §1
# NCI-H23 = experiment: Cytotoxicity against human NCI-H23 cells after 48 hrs by SRB assay; assay type: functional; settings: NCI-H23, 48 h; how it was run: as §1
# [1] = Antileukemic activity against human M9-ENL1 cells after 24 hrs by annexin V/7-AAD staining-based flow cytometric analysis; assay type: functional, cell-based
# How it was run: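 M9-ENL1 cells in alpha-MEM with 5% human plasma, 20% FBS, SCF, IL-3, IL-7 and FLT3. Drug came from a DMSO stock diluted in PBS (≤0.5% DMSO final), for 24 h over 0.5-10 μM. Cells negative for both annexin V and 7-AAD were taken as non-apoptotic and normalized to vehicle. EC50 read from dose-response curves, triplicate.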
# U-251 = experiment: Cytotoxicity against human U251 cells after 48 hrs by SRB assay; assay type: functional; settings: U-251, 48 h
# How it was run: (§2)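 NCI-60 screen: cells grown in RPMI 1640 with 5% FBS and 2 mM L-glutamine, plated at 5,000–40,000 cells/well by doubling time, and preincubated 24 h at 37 °C before drug. Drug was diluted from DMSO stock and given at five concentrations, 10−4 to 10−8 M, for 48 h. Cells fixed with cold TCA, SRB stained, OD read at 515 nm against time-zero and vehicle plates. LC50 taken as the concentration that halves cell population through cell death.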
# UACC-257 = experiment: Cytotoxicity against human UACC257 cells after 48 hrs by SRB assay; assay type: functional; settings: UACC-257, 48 h; how it was run: as §2
# M14 = experiment: Cytotoxicity against human M14 cells after 48 hrs by SRB assay; assay type: functional; settings: M14, 48 h; how it was run: as §1
# OVCAR-3 = experiment: Cytotoxicity against human OVCAR3 cells after 48 hrs by SRB assay; assay type: functional; settings: OVCAR-3, 48 h; how it was run: as §1
# RXF 393 = experiment: Cytotoxicity against human RXF393 cells after 48 hrs by SRB assay; assay type: functional; settings: RXF 393, 48 h; how it was run: as §1
# BT-549 = experiment: Cytotoxicity against human BT549 cells after 48 hrs by SRB assay; assay type: functional; settings: BT-549, 48 h; how it was run: as §1
# [2] = Cytotoxicity against human Hs 578T cells after 48 hrs by SRB assay; assay type: functional; how it was run: as §1
# SK-OV-3 = experiment: Cytotoxicity against human SKOV3 cells after 48 hrs by SRB assay; assay type: functional; settings: SK-OV-3, 48 h; how it was run: as §1
# MOLT-4 = experiment: Cytotoxicity against human MOLT4 cells after 48 hrs by SRB assay; assay type: functional; settings: MOLT-4, 48 h; how it was run: as §1
# DU-145 = experiment: Cytotoxicity against human DU145 cells after 48 hrs by SRB assay; assay type: functional; settings: DU-145, 48 h; how it was run: as §1
# UO-31 = experiment: Cytotoxicity against human UO31 cells after 48 hrs by SRB assay; assay type: functional; settings: UO-31, 48 h; how it was run: as §2
# 786-0 = experiment: Cytotoxicity against human 786-0 cells after 48 hrs by SRB assay; assay type: functional; settings: 786-0, 48 h; how it was run: as §1
# OVCAR-4 = experiment: Cytotoxicity against human OVCAR4 cells after 48 hrs by SRB assay; assay type: functional; settings: OVCAR-4, 48 h; how it was run: as §1
# SK-MEL-5 = experiment: Cytotoxicity against human SK-MEL-5 cells after 48 hrs by SRB assay; assay type: functional; settings: SK-MEL-5, 48 h; how it was run: as §1
# COLO 205 = experiment: Cytotoxicity against human COLO205 cells after 48 hrs by SRB assay; assay type: functional; settings: COLO 205, 48 h; how it was run: as §1
# HOP-92 = experiment: Cytotoxicity against human HOP92 cells after 48 hrs by SRB assay; assay type: functional; settings: HOP-92, 48 h; how it was run: as §1
# MDA-MB-435 = experiment: Cytotoxicity against human MDA-MB-435 cells after 48 hrs by SRB assay; assay type: functional; settings: MDA-MB-435, 48 h; how it was run: as §1
# [3] = Cytotoxicity against hematopoietic progenitor cells isolated from human umbilical cord blood by annexin V staining-based flow cytometric analysis; assay type: cell-based
# How it was run: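 Cord-blood mononuclear cells from Ficoll-Paque were plated in serum-free medium, with drug from a DMSO stock (≤0.5% DMSO final). Cells were stained for CD34, CD45 and annexin V. The non-apoptotic fraction (annexin V-negative within the CD34+CD45dim compartment) was normalized to vehicle, and EC50 was fitted where possible. Triplicate.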
# SF-268 = experiment: Cytotoxicity against human SF268 cells after 48 hrs by SRB assay; assay type: functional; settings: SF-268, 48 h; how it was run: as §1
# NCI-H226 = experiment: Cytotoxicity against human NCI-H226 cells after 48 hrs by SRB assay; assay type: functional; settings: NCI-H226, 48 h; how it was run: as §1
# SK-MEL-28 = experiment: Cytotoxicity against human SK-MEL-28 cells after 48 hrs by SRB assay; assay type: functional; settings: SK-MEL-28, 48 h; how it was run: as §1
# HL-60(TB) = experiment: Cytotoxicity against human HL-60(TB) cells after 48 hrs by SRB assay; assay type: functional; settings: HL-60, 48 h; how it was run: as §1
# [4] = Potency index, ratio of parthenolide EC50 to compound EC50 for human M9-ENL1 cells; assay type: functional
# SN12C = experiment: Cytotoxicity against human SN12C cells after 48 hrs by SRB assay; assay type: functional; how it was run: as §1
# [5] = read-out: LC50 (the source's name)
smiles,measurement,setting,value
C=C1C(=O)O[C@H]2[C@H]1CC/C(COC(=O)NCCCCCCCCNC(=O)OC/C1=C/CC[C@@]3(C)O[C@H]3[C@H]3OC(=O)C(=C)[C@@H]3CC1)=C\CC[C@@]1(C)O[C@@H]21,GI50,A549,1700 nM
same,CC50,A549; [5],7260 nM
same,GI50,KM12,1290 nM
same,CC50,KM12; [5],7490 nM
same,GI50,MDA-MB-231,200 nM
same,LC50,MDA-MB-231,1240 nM
same,GI50,MDA-MB-468,190 nM
same,LC50,MDA-MB-468,1500 nM
same,GI50,ACHN,250 nM
same,CC50,ACHN; [5],2850 nM
same,GI50,LOX IMVI,170 nM
same,CC50,LOX IMVI; [5],760 nM
same,GI50,SF-295,1950 nM
same,CC50,SF-295; [5],16200 nM
same,GI50,NCI-H23,480 nM
same,CC50,NCI-H23; [5],4860 nM
same,EC50,[1],2000 nM
same,GI50,U-251,570 nM
same,CC50,U-251; [5],5130 nM
same,GI50,UACC-257,840 nM
same,CC50,UACC-257; [5],8510 nM
same,GI50,M14,270 nM
same,CC50,M14; [5],4530 nM
same,GI50,OVCAR-3,330 nM
same,CC50,OVCAR-3; [5],3320 nM
same,GI50,RXF 393,160 nM
same,CC50,RXF 393; [5],640 nM
same,GI50,BT-549,250 nM
same,LC50,BT-549,3570 nM
same,GI50,[2],1170 nM
same,CC50,[2]; [5],> 100000 nM
same,GI50,SK-OV-3,3640 nM
same,CC50,SK-OV-3; [5],35100 nM
same,GI50,MOLT-4,330 nM
same,CC50,MOLT-4; [5],> 100000 nM
same,GI50,DU-145,1100 nM
same,LC50 (concentration killing half the cells),DU-145,4810 nM
same,GI50,UO-31,880 nM
same,CC50,UO-31; [5],4900 nM
same,GI50,786-0,240 nM
same,CC50,786-0; [5],2930 nM
same,GI50,OVCAR-4,520 nM
same,CC50,OVCAR-4; [5],4630 nM
same,GI50,SK-MEL-5,1210 nM
same,CC50,SK-MEL-5; [5],5530 nM
same,GI50,COLO 205,300 nM
same,CC50,COLO 205; [5],3990 nM
same,GI50,HOP-92,170 nM
same,CC50,HOP-92; [5],2290 nM
same,GI50,MDA-MB-435,240 nM
same,CC50,MDA-MB-435; [5],3740 nM
same,EC50,[3],> 10000 nM
same,GI50,SF-268,990 nM
same,CC50,SF-268; [5],7240 nM
same,GI50,NCI-H226,1810 nM
same,CC50,NCI-H226; [5],21100 nM
same,GI50,SK-MEL-28,200 nM
same,CC50,SK-MEL-28; [5],2120 nM
same,GI50,HL-60(TB),260 nM
same,CC50,HL-60(TB); [5],> 100000 nM
same,Ratio EC50,[4],2
same,GI50,SN12C,260 nM
same,CC50,SN12C; [5],5490 nM

# Reference: ChEMBL document CHEMBL3632581, “Dimers of Melampomagnolide B Exhibit Potent Anticancer Activity against Hematological and Solid Tumor Cells” (J Med Chem, 2015)
